Screening results from PubChem BioAssay.
Hits are enriched below; roughly 3.6% of the tested compounds scored in any of these assays.
GRIN3A LBD mod: modulates the human NR3A ligand-binding domain; NR3A LBD differential scanning fluorimetry, Tm shift; 0% = protein alone, 100% = glycine-bound protein; Tm shift relative to glycine control, % at 25 µM; 340,000 tested, 2.5% active; AID 1259313;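 active = melting temperature shift of at least 10% of the positive control shift, at one fixed dose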
FGF22 binding: shifts melting point of recombinant human FGF22; activity (Tm shift, normalised), % at 9.99 µM; recombinant FGF22 thermal shift, SYPRO orange fluorescence; percent of sucrose octasulfate shift, DMSO zero; 340,000 tested, 1.5% active; Q9HCT0;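 active = mean Tm shift, scaled 0 neutral to 100 positive control, at about 1.3% or above, every replicate too, limit read from the data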
Target sequence (Q9HCT0 whole entry, looked up): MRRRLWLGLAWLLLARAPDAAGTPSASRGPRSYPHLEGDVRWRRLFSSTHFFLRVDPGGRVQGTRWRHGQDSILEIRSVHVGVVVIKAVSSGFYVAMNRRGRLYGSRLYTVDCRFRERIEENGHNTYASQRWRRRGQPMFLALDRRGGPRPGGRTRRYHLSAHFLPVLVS
EBNA-1 inhibitor: blocks EBNA-1 binding to DNA; EBNA-1 DNA binding, fluorescence polarization; inhibition, % at 14.8 µM; 300,000 tested, 0.34% active; AID 1950; in the data active = inhibition above about 28%
FID counter: displaces DNA intercalator in HCV helicase counter-screen; inhibition, % at 7.9 µM; DNA fluorescent intercalator displacement, fluorescence; 290,000 tested, 0.17% active; in the data active = inhibition above about 37%;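 also: higher means more ethidium bromide displaced from hairpin DNA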
ZTA DNA inh: blocks Epstein-Barr virus ZTA, an EBNA-1 counter-screen. inhibition, % at 11 µM. P03206. 320,000 tested, 0.15% active. ZTA-DNA binding, fluorescence polarization; in the data active = inhibition above about 33%
Target sequence (P03206 whole entry, looked up): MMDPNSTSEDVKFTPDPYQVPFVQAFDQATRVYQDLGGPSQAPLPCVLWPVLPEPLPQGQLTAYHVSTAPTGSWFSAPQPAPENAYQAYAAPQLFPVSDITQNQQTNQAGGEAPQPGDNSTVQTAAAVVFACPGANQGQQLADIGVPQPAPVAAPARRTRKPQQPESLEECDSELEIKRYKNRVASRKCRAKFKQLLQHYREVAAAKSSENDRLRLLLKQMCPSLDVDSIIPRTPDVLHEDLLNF
HCV NS3 hel inh: blocks Hepatitis C virus NS3 helicase unwinding | NS3 helicase DNA unwinding, Cy5 molecular beacon fluorescence | 290,000 tested, 0.56% active | inhibition, % at 10.9 µM | AID 1800;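 active = inhibition above the mean of all tested compounds plus 3 SD, set per campaign, cut at about 35% in these data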
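Control set: DMSO versus 110 µM thioflavine S; Material: NS3 helicase fragment of HCV; Measured by: Cy5 fluorescence at 0 and 60 min, beacon hairpin quenching; Read-out basis: percent inhibition from t60/t0 fluorescence ratio; Times: reaction time 60 min, 25 °C; Repeats: single replicate; Compound dosing: single dose, 10.9 µM nominal final, DMSO 0.8% final.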
Numbers stand for hits; i = inactive; nt = no result given.

SMILES	GRIN3A LBD mod	FGF22 binding	EBNA-1 inhibitor	FID counter	ZTA DNA inh	HCV NS3 hel inh
Cc1ccc2nc(SCC(=O)Nc3ccc4[nH]c(=O)[nH]c4c3)[nH]c2c1	i	i	nt	nt	nt	nt
O=C(C1=C[C@H](c2ccc(Br)cc2)C[C@H](OCc2ccc(CO)cc2)O1)N1CCCCCCC1	nt	i	nt	nt	nt	nt
Cc1ccc(OCC(=O)Nc2sc3c(c2C#N)CC(C)(C)NC3(C)C)cc1	i	43	i	i	i	i
CC(=O)N(C)c1ccc(N=Cc2cc3c(cc2[N+](=O)[O-])OCO3)cc1	i	i	i	nt	i	nt
Oc1ccc(-c2cc(-c3ccc(O)cc3)nc(-c3ccccc3)n2)cc1	29	i	i	i	i	i
CCN(C[C@H]1N[C@@](Cc2ccccc2)(C(=O)OC)[C@H]2C(=O)N(Cc3ccccc3)C(=O)[C@@H]12)C(=O)Nc1ccc(Cl)cc1	17	i	nt	nt	nt	nt
C[C@@H]1CN([C@@H](C)CO)C(=O)c2cc(NC(=O)CCC(F)(F)F)ccc2O[C@@H](C)CCCCO[C@H]1CN(C)S(=O)(=O)c1ccccc1	nt	i	nt	nt	nt	nt
CSCCC(NC(=O)c1ccccc1)C(=O)Nc1ccc(C)cc1 (configuration not stated)	i	i	i	i	i	i
Cc1nn(-c2nc3ccccc3s2)c(N)c1Sc1ccc(F)cc1	15.0	nt	i	i	i	i
COc1ccc(N2CCN(C(=O)c3ccc4[nH]c(C)c(C)c4c3)CC2)cc1	i	i	i	i	i	i
COc1ccc(OC)c(Nc2nc(N(C)c3ccccc3)nc(N)c2[N+](=O)[O-])c1	12.1	i	i	i	i	i
COCCSc1nc(N)c(NC(=O)c2ccc(OC)cc2)c(=O)[nH]1	i	43	i	i	i	i
CC(=O)Nc1ccc2c(c1)C(=O)N(C)[C@H]1CC[C@@H](CC(=O)NCc3ccccc3)O[C@H]1CO2	nt	i	nt	nt	nt	nt
CCc1nc2ccccc2c(C(=O)NCc2ccccc2)c1C	i	43	i	i	i	i
Cc1ccc(NC(=O)Nc2nc3ccccc3s2)cc1NC(=O)Nc1nc2ccccc2s1	28	i	i	i	i	i
O=C(O)CCN1C(=O)/C(=C\c2cccc(OCc3ccccc3)c2)SC1=S	11	i	i	i	i	i
O=[N+]([O-])c1cnc2ccccc2c1	i	i	i	i	i	i
Nc1c(N=Nc2ccccc2F)c(=O)[nH]n1-c1ccccc1	11.8	nt	i	i	i	i
CCCN(C)C[C@@H]1Oc2ncc(C#CCOC)cc2C(=O)N([C@@H](C)CO)C[C@@H]1C	nt	i	nt	nt	nt	nt
C[C@@H]1CN([C@H](C)CO)C(=O)c2cc(NC(=O)CCCCCC(=O)Nc3ccccc3N)ccc2O[C@H]1CN(C)S(=O)(=O)c1ccc(F)cc1	nt	i	nt	nt	nt	nt
COc1ccc(OC)c(C2C(C#N)=C(N)Oc3cc(N)ccc32)c1 (configuration not stated)	i	nt	i	i	i	i
O=C(COc1ccccc1Br)c1ccc(O)cc1O	21	i	i	i	i	i
CC(C)CN(CC(C)C)C(=O)c1cccc(S(=O)(=O)N2CCc3ccccc32)c1	i	44	i	i	i	i
O=C(Nc1ccccc1)Nc1ccccc1	i	i	nt	nt	nt	nt
O=C(Nc1ccc(Cl)c(Cl)c1)C1=Cc2ccccc2OC1	18.6	nt	i	i	i	i
SMILES	GRIN3A LBD mod	FGF22 binding	EBNA-1 inhibitor	FID counter	ZTA DNA inh	HCV NS3 hel inh
C=CCOc1ccccc1CN1CCC(CO)(CCOc2ccccc2)CC1	i	43	i	i	i	i
Nc1ccc(C23CC4CC(CC(CO)(C4)C2)C3)cc1	i	nt	i	i	i	i
O=C(C[C@H]1C=C[C@H](NC(=O)Nc2cc(F)ccc2F)[C@@H](CO)O1)NCc1ccc2c(c1)OCO2	nt	i	nt	nt	nt	nt
Cc1ccc(O)c(CP(=O)(c2ccccc2)c2ccccc2)c1	i	i	i	i	i	i
CCCc1cc(C(=O)OC)c(NC(=O)CCCC(=O)O)s1	i	44	i	i	i	i
CCN(c1cccc(C)c1)S(=O)(=O)c1ccc2[nH]c(=O)c(=O)[nH]c2c1	11.1	i	i	i	i	i
CC(Oc1ccccc1)c1ccnc2nc(N3CCOCC3)nn12 (configuration not stated)	i	43	i	i	i	i
